# Screening data from PubChem.
# An excerpt weighted towards active compounds, which were near 2.7% of everything screened.
# SIAE primary = human SIAE inhibitors, primary screen, biochemical, fluorescence polarization, FP-Rh probe, 1536-well HTS; AID 1053197, 2014; SIAE FP-Rh probe binding; 0.69% of 370,000 active; inhibition, % at 9.66 µM; Sialate O-acetylesterase (Homo sapiens), Q9HAT2;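 active = inhibition above a cutoff: mean of compounds within the control limits plus 3 SD of those, cut at about 17% in these data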
# PRMT1 inh = PRMT1 methyltransferase inhibitors, primary screen, biochemical, fluorescence polarization | recombinant PRMT1, activity-based probe fluorescence polarization | inhibition, % at 2.79 µM | 1.3% of 370,000 active;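 active = inhibition above about 21% made by adding two undisclosed values, limit read from the data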
# HTRA1 inhibitor = HTRA1 serine protease inhibitors, primary screen, biochemical, fluorescence polarization, HTS | Q92743 | recombinant HTRA1, FP-rhodamine activity-based probe | inhibition, % at 5.96 µM | 0.5% of 340,000 active; in the data active = inhibition above about 36%
# Target sequence (Q92743 whole entry, looked up): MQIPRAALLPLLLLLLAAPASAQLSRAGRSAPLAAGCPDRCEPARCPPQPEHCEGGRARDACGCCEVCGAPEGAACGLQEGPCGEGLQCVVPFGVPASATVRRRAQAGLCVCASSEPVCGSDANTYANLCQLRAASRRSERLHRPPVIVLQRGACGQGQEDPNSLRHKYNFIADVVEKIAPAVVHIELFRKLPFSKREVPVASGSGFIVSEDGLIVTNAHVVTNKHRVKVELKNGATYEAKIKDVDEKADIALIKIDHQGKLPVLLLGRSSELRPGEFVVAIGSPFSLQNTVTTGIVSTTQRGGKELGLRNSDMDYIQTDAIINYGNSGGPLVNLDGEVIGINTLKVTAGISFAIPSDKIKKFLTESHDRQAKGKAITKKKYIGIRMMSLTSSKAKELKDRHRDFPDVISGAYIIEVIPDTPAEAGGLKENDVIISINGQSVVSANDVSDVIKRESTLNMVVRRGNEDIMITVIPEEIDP
# TCR-CD3 inh = inhibitors of human TCR-CD3 interaction, primary screen, biochemical, fluorescence, TAMRA-labeled TCR probe. 0.37% of 360,000 active. T-cell receptor (TCR). inhibition, % at 9.4 µM. AID 651800, 2012;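 note: recombinant mutant TCR 2C K166C tagged with TAMRA read by polarization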
# ABHD4 inh = ABHD4 inhibitors, primary screen, biochemical, fluorescence polarization, mouse | 0.54% of 370,000 active | inhibition, % at 8.92 µM | purified mABHD4, FP-Rh probe fluorescence polarization | AID 720543, 2013;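 active = inhibition exceeding the mean over every tested compound plus 3 SD, cut at about 30% in these data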
#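 Doses – 8.92 µM, single dose · Material – wild-type mouse ABHD4 protein · Replication – single well per compound (singlicate) · Measure – percent inhibition of probe binding, normalized to plate controls · Schedule – 45 min compound pre-incubation plus 60 min probe step, 25 °C · Detection – fluorescence polarization with parallel and perpendicular emission, 525/598 nm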
# HTRA1 conf = HTRA1 protease inhibitors, retest, confirmation, biochemical, fluorescence polarization. shares compounds with HTRA1 inhibitor. recombinant HTRA1, FP-rhodamine activity-based probe. inhibition, % at 5.96 µM. 66% of 1,600 active. AID 540248, 2011;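 active = mean inhibition over three repeats above a set limit taken from the earlier primary screen, cut at about 37% in these data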;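 note: inhibitors block probe binding so polarization drops and inhibition rises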
# BSA TAMRA ctr = compounds interfering with TAMRA-BSA probe, counter-screen for TCR-CD3 interaction inhibitor project, biochemical, fluorescence, TAMRA-labeled BSA | TAMRA-labeled BSA probe fluorescence counterscreen | AID 652035, 2013 | shares compounds with TCR-CD3 inh | 10% of 1,200 active | inhibition, % at 9.4 µM; in the data active = inhibition above about 23%
# TCR-CD3 conf = TCR-CD3 interaction inhibitors, retest, confirmation, biochemical, fluorescence, TAMRA-labeled TCR probe; shares compounds with TCR-CD3 inh; TAMRA-labeled TCR probe fluorescence binding assay; inhibition, % at 9.4 µM; 48% of 1,200 active; AID 652036, 2013
# PRMT1 confirm = PRMT1 methyltransferase inhibitors, confirmation, biochemical, fluorescence polarization, triplicate | shares compounds with PRMT1 inh | recombinant His-PRMT1, activity-based probe fluorescence polarization | inhibition, % at 2.79 µM | 42% of 3,300 active | AID 687036, 2013;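 active = mean inhibition across replicates above the hit cutoff derived for the earlier primary screen, cut at about 22% in these data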
# ABHD4 confirm = ABHD4 inhibitors, retest, confirmation, biochemical, fluorescence polarization, mouse. shares compounds with ABHD4 inh. purified mABHD4, FP-Rh probe fluorescence polarization. inhibition, % at 8.92 µM. AID 720658, 2013. 55% of 1,800 active;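 active = mean inhibition across replicates above the hit cutoff set in the primary screen, cut at about 30% in these data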
# SIAE inh conf = human SIAE inhibitors, retest, confirmation, biochemical, fluorescence polarization, FP-Rh probe, triplicate. inhibition, % at 9.66 µM. AID 1117263, 2014. shares compounds with SIAE primary. 13% of 2,300 active. SIAE FP-Rh activity-based probe;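 active = mean inhibition of the replicates above the hit cutoff set in the primary screen, cut at about 17% in these data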;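 note: inhibitors lower polarization as more probe stays unbound to SIAE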
# Numbers stand for hits; n = inactive; x = not tested or not shown. Cut-off read from the data, not from the text of the source, unless noted: active = inhibition above about 19%; inactive = the rest.
SMILES,SIAE primary,PRMT1 inh,HTRA1 inhibitor,TCR-CD3 inh,ABHD4 inh,HTRA1 conf,BSA TAMRA ctr,TCR-CD3 conf,ABHD4 confirm,SIAE inh conf,others
O=C(O)[C@@H]1[C@H]2C[C@H]3c4[nH]c5ccccc5c4CCN3C[C@@H]2CC[C@@H]1O,24,n,45,46,39,n,n,n,32,n,
O=C(O)/C=C/c1ccc(S(=O)(=O)N2CCN(CCN3C(=O)C4C5C=CC(C5)C4C3=O)CC2)cc1 (centres undefined),n,n,n,n,n,x,x,x,x,x,
N#Cc1ccc(/C=N/NC(=S)Nc2ccc(S(=O)(=O)N3CCOCC3)cc2)cc1,n,n,n,n,n,x,x,x,x,x,
Cc1ccc(NCN2C(=O)c3ccccc3C2=O)c(C)n1,n,n,x,n,n,x,x,x,x,x,
O=C(NCc1ccccn1)C1Nc2ccc(OC(F)(F)F)cc2C2C=CCC12 (centres undefined),17,34,43,n,48,n,x,x,n,n,PRMT1 confirm=n
O=C(CNC(=O)c1cc(Cl)cc([N+](=O)[O-])c1)NC1CC1,n,n,n,n,n,x,x,x,x,x,
c1cc2c3c(cccc3c1)NC1(CCCCCC1)N2,19,n,39,n,n,51,x,x,x,n,
N#CC(C#N)=C1C=C2C=C(N3CCOCC3)CCC2CC1 (centres undefined),n,n,n,n,n,x,x,x,x,x,
O=c1c(O)cccc2cc(O)c(O)c(O)c12,24,43,58,93,55,60,n,81,52,18,
Oc1ccc(N=Cc2ccc(OCc3ccccc3)cc2)cc1,45,36,63,32,68,n,n,n,n,n,
O=C(O)C1CC=CCC1C(=O)N1CCN(c2nc(-c3ccccc3)c3ccccc3n2)CC1 (centres undefined),n,n,n,n,n,x,x,x,x,x,
N#CC(C#N)=C1C=C2C=C(N3CCCCCC3)CCC2CC1 (centres undefined),28,n,52,29,n,n,n,n,x,22,
CCOC(=O)c1c(C)nc2sc(C(=O)Nc3ccc(OC)cc3)c(N)c2c1-c1ccc(OC)cc1,n,n,n,n,n,x,x,x,x,x,
O=C(O)c1cccc(-n2cccc2/C=C2/NC(=O)N(c3cccc(Cl)c3)C2=O)c1,n,n,n,n,n,x,x,x,x,x,
COc1ccc2nc3cc(Cl)ccc3c(Nc3cc(C(C)C)c(O)cc3C)c2c1,29,n,38,n,40,n,x,x,51,n,
O=[N+]([O-])c1cc2oc3c(c2c(C=NCc2ccccc2)c1O)CCCC3,28,n,43,n,31,54,x,x,31,n,
CC(=O)NC(c1ccc(Cl)cc1Cl)c1ccc2cccnc2c1O (centres undefined),20,n,73,n,n,67,x,x,x,n,
CCc1ccc(CNC(=O)C2CCN(S(=O)(=O)N3CCCCC3)CC2)cc1,n,n,n,n,n,x,x,x,x,x,
COc1ccc2nc(-c3ccco3)c(-c3ccco3)nc2c1,23,63,52,31,57,n,n,31,n,n,
COc1ccc(OC)c2[nH]c(C(=O)N/N=C/c3ccccc3O)cc12,35,n,54,n,n,n,x,x,x,n,
CCC(=O)NC(c1ccc(OC)c(OC)c1)c1cc(Cl)c2cccnc2c1O (centres undefined),26,n,52,n,n,81,x,x,x,n,
O=C(Nc1cccnc1)c1ccc2nc(-c3ccccc3)c(-c3ccccc3)nc2c1,n,n,n,n,n,x,x,x,x,x,
CC(C)C(=O)NC(c1cccc([N+](=O)[O-])c1)c1ccc2cccnc2c1O (centres undefined),22,n,44,n,n,46,x,x,x,n,
O=C(O)/C=C\C(=O)Nc1ccc(N2CCN(c3ccc(F)cc3)CC2)cc1,33,n,43,28,44,n,n,n,n,n,
COc1cc2ccccc2cc1C(=O)Nc1ccccc1Cl,n,n,n,n,n,x,x,x,x,x,
SMILES,SIAE primary,PRMT1 inh,HTRA1 inhibitor,TCR-CD3 inh,ABHD4 inh,HTRA1 conf,BSA TAMRA ctr,TCR-CD3 conf,ABHD4 confirm,SIAE inh conf,others
CC1=CC(C)(C)N2C(=O)C(=Nc3ccc(O)cc3)c3cccc1c32,22,n,53,42,60,n,n,n,n,n,
O=C(Nc1csc([N+](=O)[O-])c1)Nc1ccccc1Cl,n,n,n,n,n,x,x,x,x,x,
CCCCNC(=O)c1ccc2nc(-c3ccco3)c(-c3ccco3)nc2c1,27,42,53,23,60,39,n,n,52,n,PRMT1 confirm=48
Nc1ccc2nc(C3CCCCC3)[nH]c2c1,n,n,n,n,n,x,x,x,x,x,
COc1ccc(OC)c(N)c1,28,n,66,23,41,n,n,n,n,n,
CN1CC=C2C(C#N)=C(N)C(C#N)(C#N)C(c3ccsc3)C2C1 (centres undefined),n,n,n,n,n,x,x,x,x,x,
O=S(=O)(c1ccc(F)cc1)N1CN(Cc2ccco2)c2nc3ccccc3nc21,34,26,46,46,45,n,n,n,n,n,PRMT1 confirm=n
C=CCn1cc(/C=N/Nc2nc3ccccc3[nH]2)c2ccccc21,56,n,41,n,n,42,x,x,x,53,
Nc1ccc(O)c2c1C(=O)c1ccccc1C2=O,55,n,88,43,87,96,24,27,74,54,
CCCOc1ccc(/C=N/Nc2ccccc2[N+](=O)[O-])c(O)c1,n,n,n,n,n,x,x,x,x,x,
O=[N+]([O-])c1ccc(O)c(CNCc2ccccc2)c1,n,n,n,n,n,x,x,x,x,x,
